An excerpt weighted towards active compounds, which were near 2.6% of everything screened.
MC4R barr agon – human MC4R agonism via beta-arrestin. U2OS MC4R beta-arrestin complementation, luminescence; percent of melanotan II response, DMSO zero. 0.98% of 360,000 active. activation, % at 8.9 µM. P32245;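 active means activation above a per-plate cutoff, the mean activation of sample wells on that plate plus 3 SD, cut at about 8% in these data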
PGE2 EP2 inh – inhibitors of human EP2 prostaglandin E2 receptor; P43116; C6 glioma cells expressing human EP2, cAMP TR-FRET; cells stimulated with saturating PGE2; inhibition, % at 25 µM; 0.52% of 260,000 active; AID 1422;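 active means percent inhibition above 40 after rounding to a whole number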;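 further: rat C6 glioma host cells with rolipram phosphodiesterase inhibitor present; the protocol text gives 20 µM as final concentration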
Target sequence (P43116 whole entry, looked up): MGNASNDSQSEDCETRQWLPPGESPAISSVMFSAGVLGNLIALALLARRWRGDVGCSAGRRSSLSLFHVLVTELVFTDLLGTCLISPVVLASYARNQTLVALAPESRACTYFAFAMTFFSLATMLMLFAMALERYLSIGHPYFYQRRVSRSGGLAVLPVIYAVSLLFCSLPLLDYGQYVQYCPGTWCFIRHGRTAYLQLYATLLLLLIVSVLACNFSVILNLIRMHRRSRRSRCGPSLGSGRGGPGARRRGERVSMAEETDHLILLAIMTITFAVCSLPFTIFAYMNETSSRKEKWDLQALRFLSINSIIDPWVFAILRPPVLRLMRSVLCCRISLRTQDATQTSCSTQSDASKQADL
MC4R antag cAMP – human MC4R antagonism in cAMP assay. inhibition, % at 6.5 µM. P32245. 0.48% of 360,000 active. MC4R-expressing cells, MTII-stimulated cAMP, LANCE TR-FRET. AID 540295;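 active means inhibition above its plate's cutoff, the mean of tested wells on that plate plus 3 SD, cut at about 29% in these data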;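 further: 0% = Melanotan II alone and 100% = Melanotan II plus saturating MCL0020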
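Material: U2OS-MC4R stable cell line | Reagent: Melanotan II challenge after compound preincubation | Doses: One concentration, 6.5 µM nominal | Incubation: 30-min compound preincubation, 1-h Melanotan II challenge, 1-h detection, room temperature | Signal: TR-FRET cAMP assay | Replicates: One well per compound, no replicates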
Granule exo inh – blocks lytic granule exocytosis; AID 651702; TALL-104 LAMP-1 surface exposure, flow cytometry; cells stimulated with thapsigargin and PMA; inhibition, % at 10 µM; 0.66% of 360,000 active;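 active means inhibition above about 55%, limit read from the data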
T cell modulator – T cell immune modulators affecting CD8 T cell-vesicle binding | 2C CD8+ T cell-vesicle binding, flow cytometry; stronger effect = lower value | response (vesicle binding), % at 7 µM | 0.068% of 330,000 active | AID 2052;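 active means response, share of CD8 T cells binding vesicles, and their 90th percentile fluorescence all below set limits, cut at about 80% in these data, passing the limit was not always enough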;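 further: values below 100% mean blocked vesicle binding to the CD8+ T cells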
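Material: murine 2C transgenic CD8+ T lymphocytes / Also added: QL9-peptide-loaded Drosophila micro-vesicles bearing Ld, ICAM-1 and B7-1 / Schedule: binding step 1.5 h, 37 °C, antibody labelling 20 min, ice / Signal: flow cytometry, PE anti-B7-1 (FL2) versus Alexa647 anti-CD8 (FL8), PFA-fixed / Evaluation: percent CD8+ FL2 mean versus row control / Benchmarks: naked versus QL9-loaded vesicles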
EP2 mod – modulators of human EP2 prostaglandin E2 receptor. 0.83% of 260,000 active. AID 940. EP2-expressing cells, cAMP HTRF FRET, PGE2 co-stimulation. P43116. induction, % at 25 µM;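 active means compounds whose cAMP rise, as percent of the full-agonist control response, exceeds 60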;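 further: rat C6 glioma line stably carrying human EP2 under a CMV promoter; the protocol text gives 20 µM as final concentration; 100% = response of wells given 1 µM PGE2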
U2OS cAMP counter – counter-screen for MC4R antagonists: nonselective cAMP signaling inhibitors; shares compounds with MC4R antag cAMP; parental U2OS, forskolin cAMP, LANCE TR-FRET; inhibition, % at 6.5 µM; 26% of 1,600 active; AID 602193;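 active means mean inhibition over triplicates above the low-control well mean plus 3 SD, set per campaign, cut at about 13% in these data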;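 further: signal is single emission at 671 nm which falls as cellular cAMP rises; 0% = forskolin-stimulated wells and 100% = buffer without forskolin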
MC4R cAMP antag – human MC4R cAMP antagonism confirmation; shares compounds with MC4R antag cAMP; MC4R-expressing cells, MTII-stimulated cAMP, TR-FRET; inhibition, % at 6.5 µM; 27% of 1,600 active; AID 602195; in the data active means inhibition above about 29%;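 further: 0% = agonist stimulated wells alone and 100% = agonist stimulated wells plus saturating reference antagonist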
The depositor's hits bear a star; i = inactive; x = not tested or not shown; ! = not active in a repeat.

SMILES	MC4R barr agon	PGE2 EP2 inh	MC4R antag cAMP	Granule exo inh	T cell modulator	EP2 mod	U2OS cAMP counter	MC4R cAMP antag
CC(=O)Nc1nnc(SCc2cc(=O)c(OC(=O)c3ccccc3)co2)s1	-1	4	12	-2	452	-14	x	x
Cc1cc(C)n(-c2nnc(Cl)c3ccccc23)n1	-5	4	37*	6	303	23	30*	46*
CC(C)(C)c1ccccc1OCC(=O)Nc1ccccc1C(=O)NCc1cccnc1	5	x	-8	51	259	x	x	x
Cc1cc(Oc2ccc(C)c(Cl)c2)nc(SCC(=O)c2ccccc2)n1	2	7	45*	-4	580	41	23*	47*
Fc1ccc(CN2CCC(c3nc(-c4ccncc4)n[nH]3)CC2)cc1	x	x	x	x	x	-17	x	x
NS(=O)(=O)c1ccc(N=Nc2ccc(=O)[nH]c2O)cc1	-4	16	-31	2	198	2	x	x
CC1CCCN(S(=O)(=O)c2ccc(NC(=O)CNC3CCCC3)cc2)C1 (stereo not drawn)	2	x	-6	-12	270	x	x	x
CC(C)NC(=O)NC(=O)COC(=O)c1cccc(OC(F)F)c1	-4	8	16	-8	184	0	x	x
CC(=O)c1ccc(NC(=O)C2(S(=O)(=O)c3ccccc3)CC2)cc1	0	5	30*	0	303	15	0	-3
OCCN1CCN(CC#CCC(c2ccccc2)c2ccccc2)CC1	-1	4	11	11	302	-34	x	x
CCOC(=O)C1(Cc2cccc(F)c2)CCN(Cc2cnn(CC)c2)CC1	1	6	29*	-4	175	-24	4	13
Cc1c(NC(=O)COC(=O)c2cc3c4ccccc4n(C)c3s2)c(=O)n(-c2ccccc2)n1C	-3	8	1	1	274	5	x	x
CC(C)(C)c1nn(-c2ccccc2)c2nc(Cl)c(C=O)cc12	3	x	3	2	284	0	x	x
CCOCCOC(=O)COc1ccc2c(=O)c(Oc3ccc(OC)cc3)coc2c1	-1	x	29*	-9	222	x	24*	28
COc1ccc(S(=O)(=O)N(CCc2ccccc2)CC(=O)N/N=C/c2ccc3c(c2)OCO3)cc1	2	5	1	0	323	9	x	x
CC(OC(=O)c1ccc2ccccc2c1)C(=O)N(C)Cc1ccccc1 (stereo not drawn)	-1	x	3	-4	141	x	x	x
O=C(CNS(=O)(=O)c1ccc(Cl)c(C(F)(F)F)c1)NC1CCCCC1	2	x	1	2	319	x	x	x
Cc1ccccc1/C=N/Nc1nc2ccccc2[nH]1	0	20	-12	-1	376	-95	x	x
Cc1ccc(NC2=C/C(=N/S(=O)(=O)c3cccs3)c3ccccc3C2=O)cc1	4	31	-16	6	0	-80	x	x
C=C(C)C(=O)N1CC2(CC(c3cccc(NC(=O)/C=C\C)c3)=NO2)C[C@H]1C(N)=O (stereo partly drawn)	-2	8	4	-6	157	-7	x	x
COCCn1c(SCC(=O)NC2CCCCC2C)nnc1-c1ccncc1 (stereo not drawn)	0	x	29*	5	520	x	0	-4
Cc1ccc(C(=O)N/N=C/c2ccc(OC(=O)c3ccccc3Cl)cc2)cn1	-2	x	-8	-14	190	x	x	x
COc1ccc(NC(=O)/C(Cl)=C(/Cl)S(=O)(=O)Cc2ccccc2)cn1	-3	23	56*	100*	x	-10	34*	49*
CCCCC(=O)Nc1ccc(C(=O)N(CC)c2ccccc2C)cc1	1	12	30*	-2	455	-21	2	-9
CCCCNc1c(-c2cccc(-c3ccc(OC)cc3)c2)nc2cc(C)ccn12	0	x	34*	-3	247	x	30*	56*

Bioassay records as filed in PubChem.
